14 compounds from ChEMBL document CHEMBL4196198, “Terpenoids from Euphorbia pedroi as Multidrug-Resistance Reversers” (J Nat Prod, 2018) can be followed below.

In series [1] the test system is L5178Y. The series can be described thus: Antiproliferative activity against mouse L5178Y cells after 72 hrs by MTT assay. The series is classed as cell-based. The essentials: (§1)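 L5178Y-PAR and ABCB1-transfected L5178Y-MDR cells seeded at 6 × 10^3 per well. Compounds tested in 2-fold serial dilutions for 72 h. MTT in PBS was added for 4 h, then SDS (10% in 0.01 M HCl) overnight at 37 °C. OD read at 550 nm (reference 630 nm), in quadruplicate. IC50 fitted from dose–inhibition curves; mean ± SD.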
Background: Tetrazolium assays rely on reduction of a dye to a coloured formazan, in cell work by metabolically active cells.

The test system of a further series is COLO 205. The series can be described thus: Cytotoxicity against human COLO205 cells after 24 hrs by MTT assay. In kind it is cell-based. The settings on record: COLO 205, 24 h. Put shortly: (§2)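 Cells seeded at 1 × 10^4 per well, with adherent lines detached by trypsin-EDTA and allowed 4 h attachment at 37 °C, 5% CO2. Compounds in 2-fold serial dilutions for 24 h. MTT for 4 h, SDS/HCl solubilization overnight, OD 550 nm (ref 630 nm) in quadruplicate. Percent growth inhibition calculated vs cell and medium controls; IC50 from fitted curves.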

Series [2] concerns the target T1, ATP-dependent translocase ABCB1 (Homo sapiens, UniProt P08183). Briefly: Modulation of human ABCB1 expressed in mouse L5178Y cells assessed as fluorescence activity ratio at 2 uM pretreated for 10 mins followed by rhodamine 123 addition and measured after 20 mins by flow cytometry (reference value: 1.01). The series is classed as cell-based. In general terms: A flow cytometer gives signals particle by particle.

Series [3] has as its target T1, ATP-dependent translocase ABCB1. The series can be described thus: Modulation of ABCB1 (unknown origin) expressed in human COLO320 cells co-expressing LRP assessed as fluorescence activity ratio at 2 uM pretreated for 10 mins followed by rhodamine 123 addition and measured after 20 mins by flow cytometry (reference value: 0.79). In kind it is cell-based.
Series [4] shares this target. Briefly: Modulation of ABCB1 (unknown origin) expressed in human COLO320 cells co-expressing LRP assessed as fluorescence activity ratio at 20 uM pretreated for 10 mins followed by rhodamine 123 addition and measured after 20 mins by flow cytometry (reference value: 0.79). In kind it is cell-based.
For series [5], the system named is L5178Y. Briefly: Antiproliferative activity against mouse L5178Y cells harboring human ABCB1 after 72 hrs by MTT assay. The series is classed as ADME, cell-based. Put shortly:
as §1

The test system of another series is NIH3T3. Briefly: Cytotoxicity against mouse NIH/3T3 cells after 24 hrs by MTT assay. In kind it is cell-based. The settings on record: NIH3T3, 24 h. Put shortly:
as §2

The subject of another series is COLO 320. The series can be described thus: Cytotoxicity against human COLO320 cells after 24 hrs by MTT assay. The series is classed as cell-based. The note with it: COLO 320, 24 h. Put shortly: as §2
Series [6] addresses T1, ATP-dependent translocase ABCB1. Briefly: Modulation of human ABCB1 expressed in mouse L5178Y cells assessed as fluorescence activity ratio at 20 uM pretreated for 10 mins followed by rhodamine 123 addition and measured after 20 mins by flow cytometry (reference value: 1.01). The series is classed as cell-based.
The test system of a further series is MRC5. Briefly: Cytotoxicity against human MRC5 cells after 24 hrs by MTT assay. The series is classed as cell-based. The note with it: MRC5, 24 h. Put shortly: as §2
Series [7] has as its target T1, ATP-dependent translocase ABCB1. Briefly: Modulation of human ABCB1 expressed in mouse L5178Y cells assessed as potentiation of doxorubicin-induced cytotoxicity by measuring combination index at ED50 measured after 48 hrs by MTT assay. The series is classed as cell-based. The essentials:
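Checkerboard in L5178Y-MDR cells: doxorubicin diluted 14.7–0.1 μM along one axis, modulator diluted from 2-fold its IC50 along the other, at fixed ratios. Cells at 2 × 10^5/mL, 48 h, MTT read-out. Dose–response curves fitted by Chou median-effect equation, keeping only r > 0.90. CI at 50% inhibition given as mean ± SD of three CI values from different drug ratios.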

The target is the same in series [8]. The series can be described thus: Modulation of human ABCB1 expressed in mouse L5178Y cells assessed as fluorescence activity ratio at 0.2 uM pretreated for 10 mins followed by rhodamine 123 addition and measured after 20 mins by flow cytometry (reference value: 1.01). In kind it is cell-based.
For series [9] the target is unchanged. Briefly: Modulation of ABCB1 (unknown origin) expressed in human COLO320 cells co-expressing LRP assessed as fluorescence activity ratio at 0.2 uM pretreated for 10 mins followed by rhodamine 123 addition and measured after 20 mins by flow cytometry (reference value: 0.79). In kind it is cell-based.

Each structure is given as a SMILES string.

T1 sequence (P08183 whole entry): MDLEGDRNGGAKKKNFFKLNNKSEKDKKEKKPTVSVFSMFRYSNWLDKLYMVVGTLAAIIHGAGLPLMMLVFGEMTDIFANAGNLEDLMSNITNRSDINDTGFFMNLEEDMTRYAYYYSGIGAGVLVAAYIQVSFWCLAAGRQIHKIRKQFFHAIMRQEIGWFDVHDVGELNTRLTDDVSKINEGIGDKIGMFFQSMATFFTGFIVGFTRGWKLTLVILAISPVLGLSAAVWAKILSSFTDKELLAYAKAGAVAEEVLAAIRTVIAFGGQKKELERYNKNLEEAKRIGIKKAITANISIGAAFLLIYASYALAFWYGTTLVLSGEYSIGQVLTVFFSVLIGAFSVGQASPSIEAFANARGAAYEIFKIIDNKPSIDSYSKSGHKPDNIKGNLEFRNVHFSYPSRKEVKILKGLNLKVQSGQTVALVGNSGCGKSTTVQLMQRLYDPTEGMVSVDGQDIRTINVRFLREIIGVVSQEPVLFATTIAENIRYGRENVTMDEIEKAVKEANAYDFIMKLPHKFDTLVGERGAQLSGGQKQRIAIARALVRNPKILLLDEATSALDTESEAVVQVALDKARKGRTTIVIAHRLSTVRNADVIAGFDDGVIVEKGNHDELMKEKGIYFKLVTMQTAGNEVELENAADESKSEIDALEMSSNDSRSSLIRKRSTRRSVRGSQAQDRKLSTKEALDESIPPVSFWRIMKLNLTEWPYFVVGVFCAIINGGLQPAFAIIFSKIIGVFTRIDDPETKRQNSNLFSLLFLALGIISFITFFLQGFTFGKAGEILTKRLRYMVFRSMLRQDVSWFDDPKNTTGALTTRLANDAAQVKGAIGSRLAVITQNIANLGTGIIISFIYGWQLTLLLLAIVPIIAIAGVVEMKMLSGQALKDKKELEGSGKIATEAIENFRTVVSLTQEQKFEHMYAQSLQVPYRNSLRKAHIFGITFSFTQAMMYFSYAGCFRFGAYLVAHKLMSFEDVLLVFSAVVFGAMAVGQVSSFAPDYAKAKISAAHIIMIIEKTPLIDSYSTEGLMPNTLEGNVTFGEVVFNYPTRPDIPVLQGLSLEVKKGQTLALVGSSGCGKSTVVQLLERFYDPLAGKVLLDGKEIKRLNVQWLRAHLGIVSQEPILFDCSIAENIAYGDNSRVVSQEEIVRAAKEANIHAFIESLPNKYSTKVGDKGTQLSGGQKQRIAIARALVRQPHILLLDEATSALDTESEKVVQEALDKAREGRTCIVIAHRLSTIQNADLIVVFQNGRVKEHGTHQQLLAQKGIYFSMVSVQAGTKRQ

One may read the IC50 as the concentration that gives 50% inhibition. Lower therefore signals greater potency in that assay. For `C[C@H](C/C=C/C(C)(C)O)[C@H]1CC[C@@]2(C)[C@@H]3CC[C@H]4C(C)(C)[C@@H](O)CC[C@@]45C[C@@]35CC[C@]12C`, the IC50 with L5178Y [1], with COLO 205, in the series with L5178Y [5], in the series on NIH3T3, in the series on COLO 320 and in the series on MRC5 was more than 10 µM each time. Besides, the Ratio in [2] turned out to be 10.68; in [3] it was 1.26; in [4] it was 3.45; in series [6], 67.05.

Consider `C=C(C)[C@H](O)CC[C@@H](C)[C@H]1CC[C@@]2(C)[C@@H]3CC[C@H]4C(C)(C)[C@@H](O)CC[C@@]45C[C@@]35CC[C@]12C`, for which the IC50 in the series on L5178Y [1], with COLO 205, in the series with L5178Y [5], with NIH3T3, in the series on COLO 320 and in the series with MRC5 was more than 10 µM in each case. The Ratio in [2] was 5.91; in [3], 0.77; in series [4], 5.91; in series [6] it was 43.58.

Consider `CC1=C2C=C3CC[C@@H]4C(C)(C)/C(=N/O)CC[C@@]4(C)[C@@H]3C[C@H]2OC1=O`, for which the concentration for half-maximal inhibition (IC50) in the series on L5178Y [1] and in the series with L5178Y [5] was more than 10 µM each time. The Ratio in series [2] was determined as 0.96; in series [6], 4.88. Further, in series [7], the CI stood at 0.477.

`CC1=C2C=C3CC[C@@H]4C(C)(C)/C(=N/OC(=O)c5ccccc5)CC[C@@]4(C)[C@@H]3C[C@H]2OC1=O`: the concentration for half-maximal inhibition (IC50) in the series with L5178Y [1] and in the series with L5178Y [5] was more than 10 µM each time. Further, the results for the Ratio in [2] and in series [6] were 5.78 and 56.37, respectively. Besides, in series [7], the CI was found to be 0.152.

As to `CC(=O)O/N=C1\CC[C@@]2(C)[C@@H]3C[C@H]4OC(=O)C(C)=C4C=C3CC[C@@H]2C1(C)C`, the concentration for half-maximal inhibition (IC50) in the series on L5178Y [1] and in the series with L5178Y [5] was more than 10 µM in each case. Besides, the Ratio worked out at 3.02 in series [2] and 38.64 in series [6]. The CI in [7] is given as 0.501.

Turning to `C=C(CC[C@@H](C)[C@H]1CC[C@@]2(C)C(=O)[C@@]3(CC[C@]12C)[C@@H](O)C[C@H]1[C@H](C)[C@@H](O)CC[C@@]13C)C(C)C`, the half-inhibitory concentration (IC50) with L5178Y [1], in the series on COLO 205, in the series with L5178Y [5], with NIH3T3, in the series on COLO 320 and in the series on MRC5 was more than 10 µM in each case. The Ratio in series [2] came to 54.38; in series [3], 2.27; in series [4] it was 8; in [8], 43.75; in series [9] it was 1.68; in series [6], 96.02. Besides, in series [7], the CI amounted to 0.872.

`CC1=C2C=C3CC[C@@H]4C(C)(C)/C(=N/OC(=O)c5ccco5)CC[C@@]4(C)[C@@H]3C[C@H]2OC1=O`: the IC50 in the series with L5178Y [1] and in the series with L5178Y [5] was more than 10 µM throughout. Further, the results for the Ratio in series [2] and in series [6] were 2.1 and 40.69, respectively. Also, in series [7], the CI is 0.454.

With `CCCC(=O)O/N=C1\CC[C@@]2(C)[C@@H]3C[C@H]4OC(=O)C(C)=C4C=C3CC[C@@H]2C1(C)C`, the IC50 in the series with L5178Y [1] and in the series on L5178Y [5] was more than 10 µM throughout. Further, the Ratio in [2] worked out at 1.36; in [6], 10.38. Also, the CI in series [7] is recorded as 0.387.

Regarding `CC1=C2C=C3CC[C@@H]4C(C)(C)/C(=N/OC(=O)c5cccs5)CC[C@@]4(C)[C@@H]3C[C@H]2OC1=O`, the 50% inhibitory concentration (IC50) in the series with L5178Y [1] and in the series with L5178Y [5] was more than 10 µM in each case. Moreover, the Ratio in series [2] turned out to be 1.09; in [6] it was 7.09. Besides, in series [7], the CI amounted to 0.324.

Consider `C=C(CC[C@@H](C)[C@H]1CC[C@@]2(C)C3=C(C(=O)C[C@]12C)[C@@]1(C)CC[C@H](O)[C@@H](C)[C@@H]1CC3=O)C(C)C`, for which the IC50 with L5178Y [1], in the series with COLO 205, with L5178Y [5], with NIH3T3, in the series with COLO 320 and in the series with MRC5 was more than 10 µM each time. Further, the Ratio in series [2] was determined as 6.14; in series [3], 1.09; in [4], 1.84; in series [6], 30.68.

For `CC[C@H](CC[C@@H](C)[C@H]1CC[C@H]2[C@@H]3CCC4=CC(=O)CC[C@]4(C)[C@H]3CC[C@]12C)C(C)C`, the IC50 in the series on L5178Y [1], with COLO 205, in the series on L5178Y [5], with NIH3T3, with COLO 320 and in the series with MRC5 was more than 10 µM in each case. The Ratio was 2.51 in series [2], 0.97 in [3], 1.34 in [4] and 22.56 in series [6].

For `CC1=C2C=C3CC[C@@H]4C(C)(C)[C@@H](O)CC[C@@]4(C)[C@@H]3C[C@H]2OC1=O` [HELIOSCOPINOLIDE B], the IC50 with L5178Y [1], in the series with COLO 205, with L5178Y [5], with NIH3T3, in the series on COLO 320 and with MRC5 was more than 10 µM in each case. The Ratio in series [2] is given as 1.7; in series [3], 1.73; in series [4] it was 6.78; in series [6], 8.18. In [7], the CI is 0.652.

In the case of `CC1=C2C=C3CC[C@@H]4C(C)(C)C(=O)CC[C@@]4(C)[C@@H]3C[C@H]2OC1=O` [HELIOSCOPINOLIDE E], the concentration for half-maximal inhibition (IC50) in the series on L5178Y [1], in the series with COLO 205, in the series with L5178Y [5], in the series on NIH3T3, in the series on COLO 320 and with MRC5 was more than 10 µM in each case. Besides, the Ratio in series [2] came out at 1.84; in series [3] it was 0.44; in series [4] it was 0.98; in series [6], 10.23. In addition, the CI in series [7] turned out to be 0.367.

As to `CC1(C)CC[C@]2(C(=O)O)CC[C@]3(C)C(=CC[C@@H]4[C@@]5(C)CC[C@H](O)C(C)(C)[C@@H]5CC[C@]43C)[C@@H]2C1` [OLEANOLIC_ACID], the IC50 with L5178Y [1], in the series with COLO 205, in the series with L5178Y [5], in the series with NIH3T3, with COLO 320 and in the series with MRC5 was more than 10 µM in each case. Besides, the Ratio in series [2] came to 1.06; in series [3], 2.1; in [4], 4.71; in series [6], 1.7.
